The text below walks through data of ChEMBL document CHEMBL4765360, “Design, synthesis and biological evaluation of novel potent STAT3 inhibitors based on BBI608 for cancer therapy” (Eur J Med Chem, 2020).

The subject of test [1] is MDA-MB-231. Kind of test: Antiproliferative activity against human MDA-MB-231 cells overexpressing STAT3 assessed as reduction in cell growth incubated for 48 hrs by CCK-8 assay. The class given is functional, cell-based. To be noted: MDA-MB-231, 48 h. The method in brief: (§1)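 Cells seeded at 5000-7000/well and allowed to settle for 8 h at 37 °C, 5% CO2. Graded compound concentrations were then added in triplicate (DMSO <0.1%) for 48 h. Medium was replaced with 10% CCK-8 for 4 h (MDA-MB-231, MDA-MB-468) or 1 h (HepG2), and A450 was read. IC50 is mean ± SD of at least three independent experiments. HepG2 was grown in high-glucose DMEM with 10% FBS.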
(Formazan colour is commonly taken as a measure of viable cells.)

The next test concerns MDA-MB-468. Kind of test: Antiproliferative activity against human MDA-MB-468 cells overexpressing STAT3 assessed as reduction in cell growth incubated for 48 hrs by CCK-8 assay. The class given is functional, cell-based. To be noted: MDA-MB-468, 48 h. The method in brief:
as §1

In another test the test system is HepG2. Kind of test: Antiproliferative activity against human HepG2 cells overexpressed STAT3 assessed as reduction in cell growth incubated for 48 hrs by CCK-8 assay. It is filed as functional, cell-based. To be noted: HepG2, 48 h. In outline: as §1
In test [2] the target is T1, Signal transducer and activator of transcription 3 (Homo sapiens, UniProt P40763). Kind of test: Displacement of 5-FAM-GpYLPQTV-NH2 from His-tagged STAT3 (unknown origin) (127 to 722 residues) incubated for 30 mins followed by fluorescent peptide probe addition and measured after 1 hr by fluorescence polarization based competition binding assay.
T1 sequence (P40763 whole entry, the tested form may be a part): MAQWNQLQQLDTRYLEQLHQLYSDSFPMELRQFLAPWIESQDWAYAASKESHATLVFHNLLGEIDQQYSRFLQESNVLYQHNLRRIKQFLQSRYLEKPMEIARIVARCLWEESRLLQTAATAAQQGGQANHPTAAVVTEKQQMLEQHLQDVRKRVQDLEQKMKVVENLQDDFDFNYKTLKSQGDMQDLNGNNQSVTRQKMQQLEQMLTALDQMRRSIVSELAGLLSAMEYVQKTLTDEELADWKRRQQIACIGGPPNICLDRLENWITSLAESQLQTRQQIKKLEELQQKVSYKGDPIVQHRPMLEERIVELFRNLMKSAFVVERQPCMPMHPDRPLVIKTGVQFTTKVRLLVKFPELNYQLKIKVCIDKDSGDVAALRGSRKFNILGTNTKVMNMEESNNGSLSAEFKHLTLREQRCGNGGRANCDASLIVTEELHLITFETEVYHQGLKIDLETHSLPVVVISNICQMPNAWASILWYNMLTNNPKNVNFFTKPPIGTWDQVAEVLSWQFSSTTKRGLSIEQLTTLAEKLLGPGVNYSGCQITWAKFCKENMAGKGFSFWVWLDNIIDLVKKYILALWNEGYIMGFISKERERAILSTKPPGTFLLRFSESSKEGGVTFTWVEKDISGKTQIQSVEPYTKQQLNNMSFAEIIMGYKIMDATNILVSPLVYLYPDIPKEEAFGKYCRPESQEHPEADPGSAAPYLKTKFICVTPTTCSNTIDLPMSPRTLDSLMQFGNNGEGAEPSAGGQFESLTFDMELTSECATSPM
Test [3] deals with T1, Signal transducer and activator of transcription 3. Kind of test: Inhibition of STAT3 in human MDA-MB-231 cells assessed as reduction in STAT3 Y705 phosphorylation incubated for 24 hrs by Western blot analysis. To be noted: dose 0.75-3 µM. It is filed as cell-based. The method in brief: (§2)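 MDA-MB-231 cells treated with a range of concentrations for 24 h. RIPA lysates with PMSF, 40 µg protein/lane, on 10% SDS-PAGE, then PVDF. Blocked in 5% milk/TBST for 2 h. Primary antibodies to STAT3, p-STAT3(Y705), STAT1, p-STAT1(Y701), c-Myc and Cyclin D1 overnight at 4 °C; GAPDH as loading control. HRP secondary for 1 h; ECL detection.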
For orientation: A western blot detects proteins with antibodies after separation by electrophoresis.

Test [4] deals with MDA-MB-231. Briefly: Effect on STAT3 expression in human MDA-MB-231 cells at 0.75 to 3 uM incubated for 24 hrs by Western blot analysis. The class given is functional, cell-based. To be noted: dose 0.75-3 µM. In outline:
as §2

For test [5], the target named is T1, Signal transducer and activator of transcription 3. Briefly: Inhibition of STAT3 in human MDA-MB-231 cells assessed as reduction in c-myc expression incubated for 24 hrs by Western blot analysis. It is filed as cell-based. The note with it: dose 0.75-3 µM. The method in brief: as §2
Test [6] has the same target. Briefly: Inhibition of STAT3 in human MDA-MB-231 cells assessed as reduction in Cyclin D1 expression incubated for 24 hrs by Western blot analysis. It is filed as cell-based. The note with it: dose 0.75-3 µM. The method in brief:
as §2

Test [7] has as its target T2, Signal transducer and activator of transcription 1-alpha/beta (Homo sapiens) (UniProt P42224).
T2 sequence (whole entry): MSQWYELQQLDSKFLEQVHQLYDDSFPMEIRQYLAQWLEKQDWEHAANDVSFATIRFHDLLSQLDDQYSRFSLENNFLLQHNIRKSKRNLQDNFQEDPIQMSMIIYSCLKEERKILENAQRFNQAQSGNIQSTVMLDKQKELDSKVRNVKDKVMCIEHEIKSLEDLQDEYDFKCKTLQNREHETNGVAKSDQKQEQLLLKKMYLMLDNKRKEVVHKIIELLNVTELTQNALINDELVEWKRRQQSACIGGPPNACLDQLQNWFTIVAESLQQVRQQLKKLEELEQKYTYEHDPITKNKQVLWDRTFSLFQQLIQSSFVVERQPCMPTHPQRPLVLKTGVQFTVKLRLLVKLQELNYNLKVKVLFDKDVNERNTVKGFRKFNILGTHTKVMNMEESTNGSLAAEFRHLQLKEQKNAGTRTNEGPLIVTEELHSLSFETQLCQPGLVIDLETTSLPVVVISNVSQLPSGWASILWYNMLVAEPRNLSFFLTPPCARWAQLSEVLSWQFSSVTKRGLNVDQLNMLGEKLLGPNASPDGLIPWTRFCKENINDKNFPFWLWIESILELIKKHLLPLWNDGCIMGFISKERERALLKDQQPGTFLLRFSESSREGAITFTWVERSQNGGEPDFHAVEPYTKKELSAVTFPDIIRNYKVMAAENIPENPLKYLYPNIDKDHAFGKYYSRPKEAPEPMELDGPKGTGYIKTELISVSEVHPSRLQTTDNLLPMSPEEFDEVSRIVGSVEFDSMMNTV
Briefly: Inhibition of STAT1 in human MDA-MB-231 cells assessed as reduction in STAT1 Y701 phosphorylation at 0.75 to 3 uM incubated for 24 hrs by Western blot analysis. To be noted: dose 0.75-3 µM. It is filed as cell-based. The method in brief:
as §2

Test [8] deals with MDA-MB-231. Kind of test: Effect on STAT1 expression in human MDA-MB-231 cells at 0.75 to 3 uM incubated for 24 hrs by Western blot analysis. It is filed as functional, cell-based. To be noted: dose 0.75-3 µM. The method in brief:
as §2

The structures appear in SMILES notation. Active and inactive are the calls of the source. No cut-off for these calls is given here.

As a reminder, the IC50 is the point on the concentration scale where inhibition reaches its midpoint. Consider `CC(=O)c1cc2c(o1)C(=O)C(Nc1c(C)cccc1C)=CC2=O`, for which the 50% inhibitory concentration (IC50) worked out at 1.88 µM with MDA-MB-231 [1], 3.3 µM with MDA-MB-468 and 8.03 µM in the test with HepG2.

On to `CC(=O)c1cc2c(o1)C(=O)C(Nc1ccccc1F)=CC2=O`, for which the figures for the concentration for half-maximal inhibition (IC50) in the test on MDA-MB-231 [1], in the test with MDA-MB-468 and in the test on HepG2 were 2.34 µM, 2 µM and 2.55 µM, respectively.

`COc1ccccc1NC1=CC(=O)c2cc(C(C)=O)oc2C1=O`: the 50% inhibitory concentration (IC50) in the test on MDA-MB-231 [1] turned out to be 0.92 µM; in the test on MDA-MB-468, 1.05 µM; in the test on HepG2, 2.41 µM.

Turning to `CC(=O)c1cc2c(o1)C(=O)C(Nc1ccc(N(C)C)cc1)=CC2=O`, the IC50 in the test with MDA-MB-231 [1] was 1.53 µM; with MDA-MB-468, 1.83 µM; in the test with HepG2, 1.51 µM.

With `CC(=O)c1cc2c(o1)C(=O)C(Nc1cccc(C)c1)=CC2=O`, the results for the IC50 in the test with MDA-MB-231 [1], in the test with MDA-MB-468 and in the test with HepG2 were 2.62 µM, 4.54 µM and 5.5 µM, respectively.

As to `COc1cccc(NC2=CC(=O)c3cc(C(C)=O)oc3C2=O)c1`, the half-maximal inhibitory concentration (IC50) worked out at 1.48 µM in the test on MDA-MB-231 [1], 1.55 µM in the test on MDA-MB-468 and 2.36 µM with HepG2.

On to `CC(=O)c1cc2c(o1)C(=O)C(Nc1ccccc1C)=CC2=O`, for which the IC50 was 0.56 µM in the test with MDA-MB-231 [1], 0.73 µM in the test on MDA-MB-468, 1.21 µM in the test on HepG2 and 5.55 µM in [2]. The inhibition result in test [2] (time 1.5 hrs), in [3], in test [5] and in [6] was “Dose-dependent effect” throughout. In addition, the outcome with MDA-MB-231 [4] and in the test on MDA-MB-231 [8] was inactive. In addition, the inhibition result in test [7] is “inactive”.

For the compound `COc1ccc(NC2=CC(=O)c3cc(C(C)=O)oc3C2=O)c(C)c1`, the 50% inhibitory concentration (IC50) was determined as 2.46 µM in the test with MDA-MB-231 [1], 2.92 µM in the test with MDA-MB-468 and 5.9 µM with HepG2.

Regarding `CC(=O)c1cc2c(o1)C(=O)C(NC1CCOCC1)=CC2=O`, the results for the IC50 in the test with MDA-MB-231 [1], in the test on MDA-MB-468 and in the test on HepG2 were 2.07 µM, 3.23 µM and 6.8 µM, respectively.

Consider `CC(=O)c1cc2c(o1)C(=O)C(Nc1ccc(C)cc1)=CC2=O`, for which the IC50 turned out to be 0.9 µM with MDA-MB-231 [1], 3.12 µM with MDA-MB-468 and 1.85 µM in the test with HepG2.

For `CC(=O)c1cc2c(o1)C(=O)C(NC1CC1)=CC2=O`, the 50% inhibitory concentration (IC50) in the test on MDA-MB-231 [1] is 0.94 µM; with MDA-MB-468, 1.97 µM; in the test with HepG2, 1.83 µM.

As for `CC(=O)c1cc2c(o1)C(=O)C(Nc1ccc(F)cc1)=CC2=O`, the IC50 with MDA-MB-231 [1] is 3.21 µM; in the test on MDA-MB-468, 7.77 µM; in the test with HepG2 it was 8.01 µM.

As to `CC(=O)c1cc2c(o1)C(=O)C(Nc1ccc(C(F)(F)F)cc1)=CC2=O`, the figures for the IC50 with MDA-MB-231 [1], with MDA-MB-468 and with HepG2 were 3.7 µM, 2.27 µM and 6.17 µM, respectively.

Regarding `CC(=O)c1cc2c(o1)C(=O)C(Nc1ccc(OC(C)C)cc1)=CC2=O`, the figures for the IC50 in the test with MDA-MB-231 [1], with MDA-MB-468 and with HepG2 were 1.11 µM, 1.18 µM and 1.04 µM, respectively.

In the case of `CC(=O)c1cc2c(o1)C(=O)C(Nc1cc(C)cc(F)c1)=CC2=O`, the IC50 with MDA-MB-231 [1] is 2.62 µM; in the test with MDA-MB-468 it was 2.11 µM; in the test with HepG2 it was 5.66 µM.

`CC(=O)c1cc2c(o1)C(=O)C(Nc1ccccc1C(F)(F)F)=CC2=O`: the IC50 in the test on MDA-MB-231 [1] turned out to be 3.12 µM; with MDA-MB-468 it was 1.75 µM; in the test on HepG2 it was 4.04 µM.

Turning to `CC(=O)c1cc2c(o1)C(=O)C(Nc1ccc(C)c(C)c1)=CC2=O`, the figures for the half-maximal inhibitory concentration (IC50) in the test on MDA-MB-231 [1], with MDA-MB-468 and in the test on HepG2 were 2.54 µM, 1.85 µM and 8.12 µM, respectively.

For `CC(=O)c1cc2c(o1)C(=O)c1ccccc1C2=O` [NAPABUCASIN], the IC50 was 0.7 µM in the test on MDA-MB-231 [1] and 0.84 µM in the test on HepG2.

`CC(=O)c1cc2c(o1)C(=O)C(Nc1cccc(C(F)(F)F)c1)=CC2=O`: the IC50 in the test with MDA-MB-231 [1] is 1.51 µM; in the test with MDA-MB-468, 1.16 µM; in the test with HepG2, 1.99 µM.

For the compound `O=[N+]([O-])c1ccc2c(c1)S(=O)(=O)C=C2`, the IC50 in the test with MDA-MB-231 [1] came out at 2.64 µM; in the test with MDA-MB-468, 1.92 µM.

As to `CC(=O)c1cc2c(o1)C(=O)C(NC1CCCC1)=CC2=O`, the IC50 with MDA-MB-231 [1] turned out to be 1.23 µM; in the test on MDA-MB-468, 2.47 µM; in the test on HepG2, 7.17 µM.

Regarding `CC(=O)c1cc2c(o1)C(=O)C(NC1CCC1)=CC2=O`, the IC50 with MDA-MB-231 [1] is 4.87 µM; with MDA-MB-468, 8.84 µM; with HepG2, 6.75 µM.

As to `CC(=O)c1cc2c(o1)C(=O)C(NC1CCCCC1)=CC2=O`, the figures for the IC50 in the test with MDA-MB-231 [1], in the test with MDA-MB-468 and in the test with HepG2 were 2.88 µM, 4.13 µM and 6.55 µM, respectively.

For `CC(=O)c1cc2c(o1)C(=O)C(Nc1cccc(F)c1)=CC2=O`, the IC50 in the test with MDA-MB-231 [1] was 3.5 µM; with MDA-MB-468 it was 2.5 µM; in the test on HepG2, 5.34 µM.

With `COc1cc(C)c(NC2=CC(=O)c3cc(C(C)=O)oc3C2=O)c(C)c1`, the IC50 came to 0.67 µM in the test on MDA-MB-231 [1], 1.53 µM in the test on MDA-MB-468 and 2.01 µM in the test with HepG2.

For `CCc1ccccc1NC1=CC(=O)c2cc(C(C)=O)oc2C1=O`, the IC50 amounted to 2 µM with MDA-MB-231 [1], 2.46 µM with MDA-MB-468 and 3.38 µM in the test on HepG2.

For the compound `CC(=O)c1cc2c(o1)C(=O)C(Nc1ccccc1)=CC2=O`, the IC50 amounted to 1.14 µM in the test on MDA-MB-231 [1], 1.03 µM in the test on MDA-MB-468 and 1.54 µM in the test with HepG2.
